# Test results: ChEMBL document CHEMBL1148746, “Functional characterization of Tet-AMPA [tetrazolyl-2-amino-3-(3-hydroxy-5-methyl- 4-isoxazolyl)propionic acid] analogues at ionotropic glutamate receptors GluR1-GluR4. The molecular basis for the functional selectivity profile of 2-Bn-Tet-AMPA” (J Med Chem, 2007)
# Assays:
# [1] = molecular target: Glutamate receptor 1 (Rattus norvegicus) (UniProt P19490); experiment: Agonist activity at GluR1 expressed in HEK293 cells relative to S-Glutamate by Fluo-4/Ca2+ assay
# [2] = molecular target: Glutamate receptor 3 (Rattus norvegicus) (UniProt P19492); experiment: Agonist activity at GluR3 expressed in HEK293 cells relative to S-Glutamate by Fluo-4/Ca2+ assay
# [3] = molecular target: Glutamate receptor 4 (Rattus norvegicus) (UniProt P19493); experiment: Agonist activity at GluR4 expressed in HEK293 cells relative to S-Glutamate by Fluo-4/Ca2+ assay
# [4] = molecular target: Glutamate receptor 4 (Rattus norvegicus) (UniProt P19493); experiment: Agonist activity at GluR4 expressed in HEK293 cells by Fluo-4/Ca2+ assay
# [5] = molecular target: Glutamate receptor 1 (Rattus norvegicus) (UniProt P19490); experiment: Agonist activity at GluR1 expressed in HEK293 cells by Fluo-4/Ca2+ assay
# [6] = molecular target: Glutamate receptor 2 (Rattus norvegicus) (UniProt P19491); experiment: Agonist activity at GluR2Q expressed in HEK293 cells by Fluo-4/Ca2+ assay
# [7] = molecular target: Glutamate receptor 3 (Rattus norvegicus) (UniProt P19492); experiment: Agonist activity at GluR3 expressed in HEK293 cells by Fluo-4/Ca2+ assay
# [8] = Agonist activity at GluR1 M686V/I687 mutant expressed in HEK293 cells by Fluo-4/Ca2+ assay; assay type: functional, cell-based; conditions: Homo sapiens
# Summary of the method: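 Rat GluR1i mutants, cDNA sequence-verified, transiently transfected into HEK293 cells and kept 2-3 weeks under 3 mg/mL G-418 selection to make polyclonal cells. Cells were plated 16-24 h ahead, loaded with Fluo-4/AM for 1 h at 37 °C, then held in HBSS with 20 mM HEPES, 10 mM CaCl2, 2.5 mM probenecid and 100 µM CTZ, pH 7.4. Fluorescence (ex 485/em 520 nm) was read up to 60 s after agonist addition.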
# [9] = molecular target: Glutamate receptor 4 (Homo sapiens) (UniProt P48058); experiment: Agonist activity at GluR4 expressed in Xenopus oocyte cells relative to S-Glutamate; assay type: functional, cell-based
# Summary of the method: (§1)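 Rat GluR1i mutant or GluR4i cRNA expressed in Xenopus oocytes, recorded by two-electrode voltage clamp 2-3 days after injection. Low-Ca2+ Ringer's (115 mM NaCl, 0.1 mM CaCl2, pH 7.5) was used, with 30 s pretreatment and continuous application of 100 µM CTZ. Peak currents were normalized to 1000 µM glutamate + 100 µM CTZ and fitted to the Hill equation; n = 3.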
# [10] = system: Glutamate receptor 1 (Homo sapiens), P42261 [D417S,M704V,I705A]; experiment: Agonist activity at GluR1 D399S/M686V/I687A mutant expressed in Xenopus oocyte cells relative to S-Glutamate; assay type: functional, cell-based
# Summary of the method: as §1
# Sequence of Glutamate receptor 4 (Rattus norvegicus) (P19493 whole entry, looked up): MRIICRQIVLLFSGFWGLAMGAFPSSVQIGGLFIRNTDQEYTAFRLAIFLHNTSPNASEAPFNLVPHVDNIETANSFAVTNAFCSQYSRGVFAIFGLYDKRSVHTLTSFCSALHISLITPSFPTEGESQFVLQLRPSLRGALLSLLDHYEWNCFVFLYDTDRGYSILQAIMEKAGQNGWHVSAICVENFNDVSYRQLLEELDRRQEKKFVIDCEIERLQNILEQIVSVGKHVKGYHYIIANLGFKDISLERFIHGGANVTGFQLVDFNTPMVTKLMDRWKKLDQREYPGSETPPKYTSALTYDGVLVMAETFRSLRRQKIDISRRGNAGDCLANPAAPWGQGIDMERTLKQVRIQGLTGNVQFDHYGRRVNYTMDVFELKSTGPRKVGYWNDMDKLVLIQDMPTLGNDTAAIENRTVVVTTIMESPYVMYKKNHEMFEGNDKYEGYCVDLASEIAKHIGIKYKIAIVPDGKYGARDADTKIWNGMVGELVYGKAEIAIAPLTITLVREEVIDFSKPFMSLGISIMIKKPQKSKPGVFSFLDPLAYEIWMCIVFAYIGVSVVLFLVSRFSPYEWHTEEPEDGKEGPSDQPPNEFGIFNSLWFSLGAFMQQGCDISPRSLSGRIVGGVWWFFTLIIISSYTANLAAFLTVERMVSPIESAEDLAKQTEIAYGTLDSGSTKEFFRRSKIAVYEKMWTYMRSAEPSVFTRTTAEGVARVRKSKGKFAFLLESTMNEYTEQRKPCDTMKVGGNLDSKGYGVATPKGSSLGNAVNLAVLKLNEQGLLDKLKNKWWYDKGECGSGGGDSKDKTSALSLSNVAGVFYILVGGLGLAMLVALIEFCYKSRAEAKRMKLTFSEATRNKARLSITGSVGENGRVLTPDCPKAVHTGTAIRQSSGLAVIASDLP
# Sequence of Glutamate receptor 1 (Rattus norvegicus) (P19490 whole entry, looked up): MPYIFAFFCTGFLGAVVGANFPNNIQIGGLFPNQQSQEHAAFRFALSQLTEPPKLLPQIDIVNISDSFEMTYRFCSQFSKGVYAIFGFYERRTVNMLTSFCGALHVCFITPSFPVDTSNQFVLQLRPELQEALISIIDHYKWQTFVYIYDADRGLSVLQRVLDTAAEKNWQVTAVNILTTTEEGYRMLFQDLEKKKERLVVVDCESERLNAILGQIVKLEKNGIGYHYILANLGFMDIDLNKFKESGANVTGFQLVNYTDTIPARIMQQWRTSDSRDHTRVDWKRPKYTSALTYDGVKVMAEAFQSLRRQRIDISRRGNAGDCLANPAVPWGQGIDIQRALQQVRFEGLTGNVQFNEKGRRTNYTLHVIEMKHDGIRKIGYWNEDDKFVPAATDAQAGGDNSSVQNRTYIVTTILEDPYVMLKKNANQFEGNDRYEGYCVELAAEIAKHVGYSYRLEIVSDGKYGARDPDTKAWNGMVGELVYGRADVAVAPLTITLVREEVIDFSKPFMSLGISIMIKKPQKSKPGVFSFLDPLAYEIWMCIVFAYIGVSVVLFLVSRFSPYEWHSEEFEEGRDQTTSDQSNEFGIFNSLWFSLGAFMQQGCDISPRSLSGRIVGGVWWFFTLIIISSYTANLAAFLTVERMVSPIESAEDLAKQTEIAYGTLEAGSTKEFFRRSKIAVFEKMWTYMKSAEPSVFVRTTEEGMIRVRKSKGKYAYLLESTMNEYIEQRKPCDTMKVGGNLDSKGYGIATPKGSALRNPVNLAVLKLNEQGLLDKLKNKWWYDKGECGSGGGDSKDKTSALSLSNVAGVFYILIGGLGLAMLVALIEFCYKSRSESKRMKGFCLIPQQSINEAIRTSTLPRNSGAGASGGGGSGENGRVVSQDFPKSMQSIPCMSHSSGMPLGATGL
# Sequence of Glutamate receptor 2 (Rattus norvegicus) (P19491 whole entry, looked up): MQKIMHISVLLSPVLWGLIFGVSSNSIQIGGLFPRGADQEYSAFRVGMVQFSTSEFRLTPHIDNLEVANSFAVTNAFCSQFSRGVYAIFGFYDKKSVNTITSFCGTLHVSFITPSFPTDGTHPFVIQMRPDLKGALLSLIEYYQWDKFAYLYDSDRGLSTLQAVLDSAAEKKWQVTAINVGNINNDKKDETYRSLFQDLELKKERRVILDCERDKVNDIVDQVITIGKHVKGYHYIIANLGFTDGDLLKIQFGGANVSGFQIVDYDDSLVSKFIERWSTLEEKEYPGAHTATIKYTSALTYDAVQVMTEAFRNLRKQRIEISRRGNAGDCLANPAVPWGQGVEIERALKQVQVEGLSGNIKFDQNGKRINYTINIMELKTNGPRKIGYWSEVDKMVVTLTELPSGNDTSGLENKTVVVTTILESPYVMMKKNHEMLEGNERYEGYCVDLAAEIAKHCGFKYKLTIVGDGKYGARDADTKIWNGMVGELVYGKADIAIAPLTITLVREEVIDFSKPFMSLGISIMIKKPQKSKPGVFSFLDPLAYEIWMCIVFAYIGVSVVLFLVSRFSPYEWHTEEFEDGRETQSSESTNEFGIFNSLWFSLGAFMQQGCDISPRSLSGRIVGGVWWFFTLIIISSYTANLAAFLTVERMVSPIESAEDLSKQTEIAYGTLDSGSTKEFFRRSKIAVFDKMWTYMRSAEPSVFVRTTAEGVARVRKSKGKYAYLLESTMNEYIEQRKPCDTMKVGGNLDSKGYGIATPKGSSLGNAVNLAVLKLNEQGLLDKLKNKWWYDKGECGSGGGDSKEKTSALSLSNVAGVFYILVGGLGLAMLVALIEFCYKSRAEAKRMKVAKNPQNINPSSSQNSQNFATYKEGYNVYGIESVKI
# Sequence of Glutamate receptor 3 (Rattus norvegicus) (P19492 whole entry, looked up): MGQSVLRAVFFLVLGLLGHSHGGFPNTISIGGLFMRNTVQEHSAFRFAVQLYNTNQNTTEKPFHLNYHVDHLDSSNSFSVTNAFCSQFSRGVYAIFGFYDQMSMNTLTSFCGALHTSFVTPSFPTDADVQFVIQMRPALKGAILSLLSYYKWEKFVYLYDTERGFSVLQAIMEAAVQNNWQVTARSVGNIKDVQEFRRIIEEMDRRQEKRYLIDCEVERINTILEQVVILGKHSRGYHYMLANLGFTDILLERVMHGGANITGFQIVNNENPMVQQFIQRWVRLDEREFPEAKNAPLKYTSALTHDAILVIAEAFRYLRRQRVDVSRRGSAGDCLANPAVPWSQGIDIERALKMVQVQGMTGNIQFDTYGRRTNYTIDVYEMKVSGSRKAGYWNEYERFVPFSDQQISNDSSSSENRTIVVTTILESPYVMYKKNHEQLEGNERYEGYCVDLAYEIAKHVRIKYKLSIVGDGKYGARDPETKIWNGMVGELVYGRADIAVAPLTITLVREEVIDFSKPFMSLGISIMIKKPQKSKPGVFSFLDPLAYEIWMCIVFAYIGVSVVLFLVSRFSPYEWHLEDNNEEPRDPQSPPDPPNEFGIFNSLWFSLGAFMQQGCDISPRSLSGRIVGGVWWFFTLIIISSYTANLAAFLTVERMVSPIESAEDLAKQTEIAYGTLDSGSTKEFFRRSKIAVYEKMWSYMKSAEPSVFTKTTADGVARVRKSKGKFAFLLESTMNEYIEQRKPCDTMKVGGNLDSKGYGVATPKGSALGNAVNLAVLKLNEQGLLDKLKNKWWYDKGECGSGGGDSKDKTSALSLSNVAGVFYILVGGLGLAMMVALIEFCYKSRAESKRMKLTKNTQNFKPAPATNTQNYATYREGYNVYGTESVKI
# Sequence of Glutamate receptor 4 (Homo sapiens) (P48058 whole entry): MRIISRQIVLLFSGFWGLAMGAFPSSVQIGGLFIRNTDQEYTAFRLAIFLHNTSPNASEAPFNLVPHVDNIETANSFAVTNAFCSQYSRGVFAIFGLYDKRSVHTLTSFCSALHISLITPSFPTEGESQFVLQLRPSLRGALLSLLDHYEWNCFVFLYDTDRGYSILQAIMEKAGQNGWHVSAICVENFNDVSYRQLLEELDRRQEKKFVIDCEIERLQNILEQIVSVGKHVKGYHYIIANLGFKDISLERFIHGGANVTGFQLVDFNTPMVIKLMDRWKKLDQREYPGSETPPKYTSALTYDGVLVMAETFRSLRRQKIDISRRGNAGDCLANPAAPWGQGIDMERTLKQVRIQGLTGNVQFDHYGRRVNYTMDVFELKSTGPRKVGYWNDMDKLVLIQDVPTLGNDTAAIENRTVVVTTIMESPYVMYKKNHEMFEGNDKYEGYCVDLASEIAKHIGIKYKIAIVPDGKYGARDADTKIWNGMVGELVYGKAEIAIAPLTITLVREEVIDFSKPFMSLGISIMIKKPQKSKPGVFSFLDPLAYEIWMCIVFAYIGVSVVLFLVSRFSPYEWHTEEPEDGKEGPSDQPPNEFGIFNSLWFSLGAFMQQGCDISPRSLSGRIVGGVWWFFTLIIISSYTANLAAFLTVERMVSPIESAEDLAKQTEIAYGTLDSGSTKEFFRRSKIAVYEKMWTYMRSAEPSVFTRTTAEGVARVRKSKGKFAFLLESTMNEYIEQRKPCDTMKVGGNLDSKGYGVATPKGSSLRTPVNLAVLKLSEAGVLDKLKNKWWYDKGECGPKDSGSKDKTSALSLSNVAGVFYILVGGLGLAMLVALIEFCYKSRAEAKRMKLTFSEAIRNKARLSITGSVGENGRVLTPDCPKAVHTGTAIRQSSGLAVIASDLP
RUmax [1],RUmax [2],RUmax [3],EC50 ([4]; read-out: EC50),EC50 [5],EC50 [6],EC50 ([7]; read-out: EC50),EC50 ([7]; read-out: Log EC50 (converted)),EC50 ([4]; read-out: Log EC50 (converted)),EC50 ([8]; read-out: EC50),EC50 ([8]; read-out: Log EC50 (converted)),RUmax [9],RUmax [10],Structure (SMILES)
83%,95%,94%,–,–,–,–,–,–,–,–,–,–,CCn1nnc(-c2onc(O)c2CC(N)C(=O)O)n1 (racemic)
–,–,–,4 µM,42 µM,52 µM,18 µM,15.8 µM,–,–,–,–,–,CCn1nnc(-c2o[nH]c(=O)c2CC(N)C(=O)O)n1 (racemic)
82%,85%,97%,79 µM,480 µM,830 µM,450 µM,398 µM,63.1 µM,–,–,–,–,CCCn1nnc(-c2onc(O)c2CC(N)C(=O)O)n1 (racemic)
–,22%,79%,3000 µM,> 3000 µM,> 3000 µM,> 3000 µM,–,–,–,–,–,–,Cn1nnnc1-c1onc(O)c1CC(N)C(=O)O (racemic)
–,–,–,–,–,–,–,–,–,76 µM,79.4 µM,–,–,N[C@@H](CCC(=O)O)C(=O)O [GLUTAMIC ACID]
73%,73%,83%,160 µM,550 µM,1000 µM,700 µM,–,–,–,–,–,–,CC(C)n1nnc(-c2onc(O)c2CC(N)C(=O)O)n1 (racemic)
–,–,–,–,–,–,–,–,–,500 µM,–,63%,60%,NC(Cc1c(O)noc1-c1nnn(Cc2ccccc2)n1)C(=O)O (racemic)
